Screening results: PubChem BioAssay, The Scripps Research Institute Molecular Screening Center
NPY-Y1 antag: NPY-Y1 receptor antagonists, primary screen, cell-based; HEK293-CNG Y1 cells, membrane potential fluorescence; NPY at EC95, then isoproterenol; inhibition, % at 3.6 µM; 200,000 compounds, 1% hits; AID 1040, 2008; Neuropeptide Y receptor type 1 (Homo sapiens), P25929;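 active = inhibition above the campaign mean inhibition of all tested compounds plus 3 SD, cut at about 20% in these data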;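 note: 0% = DMSO wells given NPY plus isoproterenol and 100% = isoproterenol alone without NPY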
Target sequence (P25929 whole entry, looked up): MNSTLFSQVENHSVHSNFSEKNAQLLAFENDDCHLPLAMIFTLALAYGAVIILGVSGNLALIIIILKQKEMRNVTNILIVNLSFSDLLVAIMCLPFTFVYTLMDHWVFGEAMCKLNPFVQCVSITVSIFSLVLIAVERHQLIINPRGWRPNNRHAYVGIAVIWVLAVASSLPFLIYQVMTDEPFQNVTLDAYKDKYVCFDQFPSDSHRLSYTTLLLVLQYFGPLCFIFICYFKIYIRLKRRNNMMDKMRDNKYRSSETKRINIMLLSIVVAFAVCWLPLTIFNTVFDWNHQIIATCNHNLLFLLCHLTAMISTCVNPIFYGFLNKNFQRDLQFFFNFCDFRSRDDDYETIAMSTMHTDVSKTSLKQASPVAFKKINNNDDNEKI
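Material: HEK293 cells co-expressing NPY Y1 receptor and cyclic-nucleotide gated channel. Timing: compound incubation 1 h at room temperature, readout 45 min post-stimulation. Signal: fluorescence, membrane potential probe.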
NPY1 pot ag: NPY-Y1 receptor potentiators or agonists, primary screen, cell-based; Neuropeptide Y receptor type 1 (Homo sapiens), P25929; NPY-Y1 expressing cells, potentiator/agonist activation; activation, % at 3.6 µM; 220,000 compounds, 0.37% hits; AID 1304, 2008; in the data active = activation above about 33%, passing the limit was not always enough;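 note: cells stimulated with NPY at EC10 then isoproterenol at EC100; 0% = low agonist plus stimulus and 100% = saturating agonist plus stimulus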
NPY Y2 blocker: NPY-Y2 receptor antagonists, primary screen, cell-based | Neuropeptide Y receptor type 2 (Homo sapiens), P49146 | 140,000 compounds, 0.99% hits | NPY-Y2 expressing cells, antagonist mode | AID 793, 2007 | inhibition, % at 2.7 µM; in the data active = inhibition above about 17%;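 note: 0% = vehicle with agonist challenge and 100% = reference antagonist with challenge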
NPY-Y2 PAM-ag: NPY-Y2 potentiators or agonists, primary screen, cell-based | Neuropeptide Y receptor type 2 (Homo sapiens), P49146 | cells expressing NPY-Y2, potentiator/agonist read-out | activation, % at 3.6 µM | 220,000 compounds, 0.45% hits; in the data active = activation above about 27%;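 note: cells stimulated with NPY near EC25 plus isoproterenol at EC100; 0% = vehicle plus submaximal agonist and 100% = vehicle plus saturating agonist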
* marks the source's active call; other numbers are inactive results. Most compounds without a hit are left out; they make up all but 1.8% or so of the library.

What do the screens show for `Cc1nn(-c2ccccc2)c(Cl)c1C(=O)NCCCCNC(=O)c1c(C)nn(-c2ccccc2)c1Cl`?
NPY-Y1 antag: 6; NPY1 pot ag: -4; NPY Y2 blocker: -2; NPY-Y2 PAM-ag: 1

Results for N=c1c2c(-c3ccccc3)c(-c3ccccc3)n(Cc3ccccc3)c2ncn1CCCn1ccnc1 ?
NPY-Y1 antag: 92*; NPY1 pot ag: -40; NPY Y2 blocker: 49*; NPY-Y2 PAM-ag: 17

Results for COC(=O)c1ccccc1NC(=O)CN1CCN(C23CC4CC(CC(C4)C2)C3)CC1 ?
NPY-Y1 antag: 96*; NPY1 pot ag: -127; NPY Y2 blocker: 64*; NPY-Y2 PAM-ag: -39

What do the screens show for `COc1cc(NC(=O)c2cnn3c(C(F)F)cc(C4CC4)nc23)c(OC)cc1Cl`?
NPY-Y1 antag: 1; NPY1 pot ag: -18; NPY-Y2 PAM-ag: -5

What do the screens show for `CCc1ccc(-c2nc(CN3CCC(C(=O)N4CCN(c5ccccc5)CC4)CC3)c(C)o2)cc1`?
NPY-Y1 antag: 47*; NPY1 pot ag: -75; NPY Y2 blocker: 31*; NPY-Y2 PAM-ag: -28

What do the screens show for `c1ccc(Cn2c(CNc3nc4ccccc4n3CCN3CCCCC3)nc3ccccc32)cc1`?
NPY-Y1 antag: 17; NPY1 pot ag: -29; NPY Y2 blocker: 27*; NPY-Y2 PAM-ag: -6

How did CCOC(=O)[C@@H]1C(c2c(OC)cc(OC)cc2OC)=NO[C@@H]1C(=O)OCC do in these assays?
NPY-Y1 antag: -7; NPY1 pot ag: 69*; NPY Y2 blocker: 0; NPY-Y2 PAM-ag: 33*

How did CCN(CC)CCCNC(=O)C1CCN(C(=O)c2cc3sccc3n2Cc2ccc(F)cc2)CC1 do in these assays?
NPY-Y1 antag: -5; NPY1 pot ag: 64*; NPY Y2 blocker: 1; NPY-Y2 PAM-ag: 100*

How did CCCn1c(CCC(=O)O)nc2cc(S(=O)(=O)N(CC)CC)ccc21 do in these assays?
NPY1 pot ag: 16; NPY-Y2 PAM-ag: -11

How did COc1cccc(NC(=O)c2ccccc2-c2nc(-c3cccc(C)c3)no2)c1 do in these assays?
NPY-Y1 antag: 37*; NPY1 pot ag: -108; NPY Y2 blocker: 23*; NPY-Y2 PAM-ag: -33

What do the screens show for `COc1ccc(S(=O)(=O)N2CCOCC2)cc1NC(=O)CN1CCC(Cc2ccccc2)CC1`?
NPY-Y1 antag: 40*; NPY1 pot ag: -23; NPY Y2 blocker: 32*; NPY-Y2 PAM-ag: -34

What do the screens show for `CCO[C@H]1OC(C(=O)NCc2ccccc2)=C[C@@H](c2ccc(C(F)(F)F)cc2)[C@@H]1CCCO`?
NPY-Y1 antag: -8; NPY1 pot ag: 37*; NPY-Y2 PAM-ag: 11

What do the screens show for `COc1cc2c(cc1OC)-c1cc(N3CCCc4ccccc43)nc(=O)n1CC2`?
NPY-Y1 antag: 123*; NPY1 pot ag: -40; NPY Y2 blocker: 136*; NPY-Y2 PAM-ag: -10

How did CCc1ccc(OCC(=O)NC(NC(=S)Nc2ccccc2C)C(Cl)(Cl)Cl)cc1 (stereo not given) do in these assays?
NPY-Y1 antag: 21*; NPY1 pot ag: -1; NPY Y2 blocker: 19*; NPY-Y2 PAM-ag: 3

How did CCCCN1C(=O)C(NC(C)=O)c2cc(Br)ccc21 (stereo not given) do in these assays?
NPY-Y1 antag: 27*; NPY1 pot ag: 14; NPY Y2 blocker: 20*; NPY-Y2 PAM-ag: -4

What do the screens show for `CCN=C1SC(CC(=O)NC(C)c2ccccc2)C(=O)N1CC` (stereo not given)?
NPY-Y1 antag: 0; NPY1 pot ag: 12; NPY-Y2 PAM-ag: 1

What do the screens show for `O=C(NC(c1ccccc1)c1c(O)ccc2ccccc12)c1ccccc1Cl` (stereo not given)?
NPY-Y1 antag: 9; NPY1 pot ag: -29; NPY Y2 blocker: 3; NPY-Y2 PAM-ag: -1

Results for CC(C)C[C@H](NC(=O)c1nc[nH]c1C(=O)NCCCCCNC(=O)OC(C)(C)C)C(=O)OCc1ccccc1 ?
NPY-Y1 antag: -13; NPY1 pot ag: 39*; NPY-Y2 PAM-ag: 36*

How did O=C(O)CC1SC(N/N=C/c2ccc(Br)cc2)NC1=O (stereo not given) do in these assays?
NPY-Y1 antag: 8; NPY1 pot ag: -13; NPY-Y2 PAM-ag: -15

How did CCc1nc(N[C@H](C(=O)O)C(C)C)c2oc3ccccc3c2n1 do in these assays?
NPY1 pot ag: -49; NPY-Y2 PAM-ag: -22

What do the screens show for `Cc1scc(C(=O)NNC(=S)NC(C)c2ccccc2)c1C` (stereo not given)?
NPY-Y1 antag: 6; NPY1 pot ag: -11; NPY Y2 blocker: 2; NPY-Y2 PAM-ag: 5

What do the screens show for `O=C(Nc1ccccc1N1CCN(c2ccc(F)cc2)CC1)c1ccccc1`?
NPY-Y1 antag: 49*; NPY1 pot ag: -6; NPY Y2 blocker: 29*; NPY-Y2 PAM-ag: -7

Results for Cn1c2ccccc2c2cc(C(=O)O)ccc21 ?
NPY-Y1 antag: 3; NPY1 pot ag: 10; NPY Y2 blocker: 1; NPY-Y2 PAM-ag: 3

What do the screens show for `N#Cc1nc(COc2ccc(Br)cc2)oc1N1CCN(Cc2ccccc2)CC1`?
NPY-Y1 antag: 35*; NPY1 pot ag: -12; NPY Y2 blocker: 32*; NPY-Y2 PAM-ag: -11

Results for Cc1cc(Cl)ccc1OCc1nnc2n1CCCCC2 ?
NPY-Y1 antag: 4; NPY1 pot ag: -6; NPY-Y2 PAM-ag: -1

Results for O=c1[nH]c2ccc(Cl)cc2c(O)c1-c1ccccc1 ?
NPY-Y1 antag: 3; NPY1 pot ag: 13; NPY Y2 blocker: 18*; NPY-Y2 PAM-ag: 1

How did Cc1cc2c(OCC(O)CN3CCCCC3)cccc2[nH]1 (stereo not given) do in these assays?
NPY-Y1 antag: -14; NPY1 pot ag: 110*; NPY-Y2 PAM-ag: 101*

Results for CCOC(=O)CSc1nnc(-c2ccc(S(=O)(=O)NCc3cccs3)cc2)o1 ?
NPY-Y1 antag: -17; NPY1 pot ag: 91*; NPY Y2 blocker: 3; NPY-Y2 PAM-ag: 88*

How did Cc1ccccc1S(=O)(=O)Cc1ccc(C(=O)NCCCOC(C)C)o1 do in these assays?
NPY-Y1 antag: 2; NPY1 pot ag: -11; NPY Y2 blocker: 0; NPY-Y2 PAM-ag: 2

Results for COc1ccc(CN(C(=O)c2nsc(Cl)c2Cl)C(C(=O)NC2CCCC2)c2ccc(OC)cc2)cc1 (stereo not given) ?
NPY-Y1 antag: 33*; NPY1 pot ag: -36; NPY Y2 blocker: 23*; NPY-Y2 PAM-ag: -17

Results for C=CCn1c(C(C)NC(=O)c2cccs2)n[nH]c1=S (stereo not given) ?
NPY-Y1 antag: 2; NPY1 pot ag: 14; NPY Y2 blocker: 10; NPY-Y2 PAM-ag: -3

What do the screens show for `CN(C)CCOc1nc(-c2ccccc2)nc2c1oc1ccccc12`?
NPY-Y1 antag: -1; NPY1 pot ag: 59*; NPY Y2 blocker: 6; NPY-Y2 PAM-ag: 69*

Results for Cc1ccc(NC(=O)c2cc([N+](=O)[O-])ccc2NCc2cccnc2)cc1Cl ?
NPY-Y1 antag: -6; NPY1 pot ag: 39*; NPY Y2 blocker: -4; NPY-Y2 PAM-ag: 15

How did COc1ccc(Nc2nc(N3CCCCC3)c3ccccc3n2)cc1 do in these assays?
NPY-Y1 antag: 34*; NPY1 pot ag: -44; NPY Y2 blocker: 41*; NPY-Y2 PAM-ag: -2

How did C[C@H](NC(=O)c1nc[nH]c1C(=O)NCCCCCNC(=O)OC(C)(C)C)C(=O)OCc1ccccc1 do in these assays?
NPY-Y1 antag: 4; NPY1 pot ag: -11; NPY-Y2 PAM-ag: -1
